Measurements as given in PMC4636435 (Cell host & microbe, 2015).
“Also recorded” adds a separate entry of the source.

What was measured:
recombinant M1 protein = experiment: Pulldown with His-tagged recombinant M1 as bait / blot; assay type: binding, Streptococcus pyogenes (group A Streptococcus), M1T1
wild-type and Δemm1 GAS = experiment: Resistance of wild-type and Δemm1 GAS to antimicrobial peptides; assay type: cell-based, Streptococcus pyogenes (group A Streptococcus); settings: serum-free DMEM with 10% THB, 24 h; for M1-dependent protection of GAS from killing by the peptide: wild-type vs. Δemm1 GAS
Procedure, shortened: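 GAS M1T1 5448 and isogenic Δemm1 were grown overnight at 37°C, diluted 1:40 in Todd-Hewitt broth, grown statically at 37°C to OD600 0.400, then PBS-washed. 2×10^5 bacteria in serum-free DMEM with phenol red and 10% THB were exposed to cathelicidin- or defensin-family peptides. MIC was the lowest concentration preventing growth after 24 h. Means ± s.d., n=3; ≥3 independent experiments.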

[1] = biological target: LL-37, human cathelicidin antimicrobial peptide (human); experiment: SPR
human neutrophils = experiment: Neutrophil chemotaxis in transwell system; assay type: cell-based; settings: 1 h, 37°C, n=3
cathelicidin = settings: human cells; ref Liu et al., 2006; cited from earlier work
recombinant M49 protein = biological target: T1, recombinant M49 protein (Streptococcus pyogenes (group A …, UniProt P16947 42-359)); experiment: SPR
T1 sequence: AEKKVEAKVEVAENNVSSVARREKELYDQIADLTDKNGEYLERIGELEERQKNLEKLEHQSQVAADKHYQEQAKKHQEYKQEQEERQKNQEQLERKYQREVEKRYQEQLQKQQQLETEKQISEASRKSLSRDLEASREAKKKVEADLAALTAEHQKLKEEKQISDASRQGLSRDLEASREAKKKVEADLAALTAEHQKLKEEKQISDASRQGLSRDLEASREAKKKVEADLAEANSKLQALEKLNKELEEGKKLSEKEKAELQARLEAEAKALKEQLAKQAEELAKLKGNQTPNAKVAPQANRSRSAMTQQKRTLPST

M1 protein = experiment: SPR; assay type: binding, Streptococcus pyogenes (group A Streptococcus), M1T1; settings: ratio of Kd M49 vs. M1, SPR
[2] = system: M1T1 GAS, wild-type vs. Δemm1; experiment: FACS detection of cathelicidin on bacterial surface; assay type: cell-based, Streptococcus pyogenes (group A Streptococcus); settings: recombinant hCAP18, wild-type vs. Δemm1, anti-LL-37 antibody

Molecule: mCRAMP: active murine form of cathelicidin; de novo synthesis (Anaspec) (ISRLAGLLRKGGEKIGEKLKKIGQKIKNFFQKLVPQPE)
- binding and inhibition by M1 vs. M49 (recombinant M1 protein; statement in the in vivo section): M1 but not M49 binds and inhibits CRAMP
- M1-dependent protection of GAS from killing by the peptide (wild-type and Δemm1 GAS): M1 protected GAS from killing

Molecule: recombinant M1 protein (from UniProt Q99XV0) (natural protein)
- Kd [1]: 1.18 µM

Molecule: N-formyl-Met-Leu-Phe [fMLP]
- stimulation of neutrophil chemotaxis (human neutrophils): stimulated robust chemotaxis of neutrophils

Molecule: C=C1CC[C@H](O)C/C1=C/C=C1\CCC[C@]2(C)[C@@H]([C@H](C)/C=C/[C@H](C)C(C)C)CC[C@@H]12 [vitamin D]
- induction of cathelicidin expression (cathelicidin): strongly induces cathelicidin expression

Molecule: KR-20: processed form of cathelicidin expressed by keratinocytes in human skin; de novo synthesis (Anaspec) (KRIVQRIKDFLRNLVPRTES)
- M1-dependent protection of GAS from killing by the peptide (wild-type and Δemm1 GAS): M1 protected GAS from killing

B1: recombinant M49 protein (natural protein)
chain: T1 sequence
- Kd [1]: 62.7 µM

B2: recombinant hCAP18, full-length human cathelicidin (natural protein)
chain: QVLSYKEAVLRAIDGINQRSSDANLYRLLDLDPRPTMDGDPDTPKPVSFTVKETVCPRTTQQSPEDCDFKKDGLVKRCMGTVTLNQARGSFDISCDKDNKRFALLGDFFRKSKEKIGKEFKRIVQRIKDFLRNLVPRTES
- Kd (recombinant M49 protein): 9.07 µM

B3: hCAP18: full-length human cathelicidin precursor, recombinant, expressed from pET28a (protein)
chain: B2 chain
modifications: left off: His tag (from the vector pET28a), end not stated, state not stated
- stronger binding of M1 compared to M49 protein (from Kd) (M1 protein): 10 fold
- major cathelicidin form pulled down by M1 from neutrophil lysate (recombinant M1 protein; whole lysates from neutrophils, Western blot with anti-LL-37 antibody): the major cathelicidin form detected was uncleaved hCAP18
- binding to bacterial surface [2]: recombinant hCAP18 bound the GAS surface in an M1-dependent manner; also recorded: Δemm1 GAS binds significantly less hCAP18 than wild-type GAS
- antimicrobial activity (wild-type and Δemm1 GAS; wild-type and Δemm1 GAS): lacked antimicrobial activity
